Measured values from different studies.
Protocols differ between the studies behind these lines.
Target: Activin receptor type-1B (ACVR1B, Homo sapiens, UniProt P36896)
One construct used (P36896 24-505): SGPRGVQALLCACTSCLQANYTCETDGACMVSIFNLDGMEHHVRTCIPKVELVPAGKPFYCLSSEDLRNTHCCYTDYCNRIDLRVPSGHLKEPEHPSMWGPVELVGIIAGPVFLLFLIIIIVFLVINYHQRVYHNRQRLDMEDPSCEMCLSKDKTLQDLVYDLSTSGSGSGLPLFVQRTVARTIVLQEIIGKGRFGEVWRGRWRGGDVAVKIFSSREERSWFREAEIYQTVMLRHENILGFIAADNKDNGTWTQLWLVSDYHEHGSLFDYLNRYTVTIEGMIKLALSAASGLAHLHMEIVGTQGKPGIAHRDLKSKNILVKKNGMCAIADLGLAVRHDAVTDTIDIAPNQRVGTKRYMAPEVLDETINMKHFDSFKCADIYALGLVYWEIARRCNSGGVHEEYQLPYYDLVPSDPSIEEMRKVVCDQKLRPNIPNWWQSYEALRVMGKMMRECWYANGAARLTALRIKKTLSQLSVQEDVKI

For `C[C@@H]1CN(c2ccc3ncc(-c4ccc5[nH]nc(C6CC6)c5c4)n3n2)C[C@H](C)O1`, the remaining binding was 100% (binding, competition with immobilised ligand; 50 nM).
The remaining binding of `COc1ccnn2ncc(-c3ccnc(N(C)C)n3)c12` is reported as 85% (binding; 1 µM).
The remaining binding of `CC(=O)C1=C(C)N(c2cccc(C(F)(F)F)c2)C(=O)N[C@@H]1c1ccc(C#N)nc1` is reported as 100% (cell-free assay, competition with immobilised ligand; 1 µM).
`CCN1CCN(Cc2ccc(C(=O)Nc3ccc(C)c(Oc4ccc5c(c4)CC(=O)N5)c3)cc2C(F)(F)F)CC1` gave a remaining binding of 100% (binding, competition with immobilised ligand; 1 µM).
`FC(F)(F)Oc1cccc(-c2cnc3ccc(-c4ccncc4)nn23)c1` gave a remaining binding of 85% (cell-free assay, competition with immobilised ligand; 5 µM).
`O=C(NCC1CCOCC1)c1n[nH]cc1NC(=O)c1c(F)cccc1F` gave a remaining binding of 100% (binding, competition with immobilised ligand; 1 µM).
`O=C(c1ccc(Nc2ncc(Cl)c(-c3cc4ccccc4s3)n2)cc1)N1CCC(N2CCCC2)CC1` gave a remaining binding of 48% (binding, competition with immobilised ligand; 1 µM).
For `c1cnn2ncc(-c3ccnc(N4CCC45COC5)n3)c2c1`, the remaining binding was 82% (binding; 1 µM).
With `Cc1c(NC(=O)c2cc(C(N)=O)nc3cc(F)ccc23)c(C(F)(F)F)nn1Cc1ccc(C#N)cc1` the remaining binding was 80% (cell-free assay, competition with immobilised ligand; 1 µM).
For `C[C@@H](c1ccc(-n2cnc3c(N)ncnc32)cc1)N1CCc2nn(C)c(Cc3ccccc3)c2C1=O`, the remaining binding was 93% (binding, competition with immobilised ligand; 0.1 µM).
The remaining binding of `O=C(NCCCN1CCOCC1)c1ccc(Nc2nccc(-c3cc4ccccc4s3)n2)cc1` is reported as 75% (binding, competition with immobilised ligand; 1 µM).
`Cc1nc(C2CCN(C(=O)c3ccc(OC(F)(F)F)cc3N)CC2)c2ncc(N3CCN(C)CC3)cc2n1` gave a remaining binding of 86% (cell-free assay, competition with immobilised ligand; 1 µM).
`COc1cnc(Nc2cccc(S(N)(=O)=O)c2)nc1N1CCN(c2ccccc2)CC1` has a remaining binding of 98% (binding, competition with immobilised ligand; 1 µM).
`CN(C)c1nccc(-c2cnn3ncccc23)n1` has a remaining binding of 96% (binding; 1 µM).
`CC(C)(C)c1ccc(-c2nc(CBr)nn2-c2cccc(O)c2)cc1` gave a remaining binding of 100% (cell-free assay, competition with immobilised ligand; 10 µM).
`CNC(=O)c1ccc(Nc2ncc(C(F)(F)F)c(NCc3nccnc3N(C)S(C)(=O)=O)n2)cc1` gave a remaining binding of 69% (cell-free assay, competition with immobilised ligand; 0.1 µM).
With `CN(c1nccc(-c2cnn3ncccc23)n1)C1CC1` the remaining binding was 100% (binding; 1 µM).
For `COc1cccc(CNC(=O)c2nc3scc(COCc4ccc(C(=O)O)cc4)c3c(=O)[nH]2)c1`, the remaining binding was 89.4% (cell-free assay, competition with immobilised ligand; 1 µM).
`N[C@@H]1CCN(c2nccc(-c3cnn4ncccc34)n2)C1` has a remaining binding of 100% (binding; 1 µM).
The remaining binding of `O=C(c1ccc(Nc2ncc(Cl)c(-c3ccc(Cl)s3)n2)cc1)N1CCC(N2CCCC2)CC1` is reported as 58% (binding, competition with immobilised ligand; 1 µM).
`O=C(NCc1ncc(C(F)(F)F)cc1Cl)c1ccc2c(c1)C1(CCS(=O)(=O)CC1)[C@H](C1CC1)N2S(=O)(=O)c1ccc(F)cc1` gave a remaining binding of 94% (cell-free assay, competition with immobilised ligand; 1 µM).
`C[C@H]1CCN(c2nccc(-c3cnn4ncccc34)n2)C1` gave a remaining binding of 71% (binding; 1 µM).
`CS(=O)(=O)NCC[C@H](NC(=O)c1cncc2c1cnn2-c1ccc(F)cc1)c1ccnc(S(C)(=O)=O)c1` gave a remaining binding of 100% (cell-free assay, competition with immobilised ligand; 1 µM).
For `CN(CCCC(F)(F)F)c1nccc(-c2cnn3ncccc23)n1`, the remaining binding was 96% (binding; 1 µM).
For `N#Cc1ccccc1CSc1nnc2c(n1)[nH]c1ccccc12`, the remaining binding was 91% (binding, competition with immobilised ligand; 10 µM).
